Assay results from ChEMBL document CHEMBL4033719 (Bioorg Med Chem, 2017).
pEC50, pIC50, pKd: −log10 of the molar value. The source made the active and inactive calls. The calls are words filed in the database; no cut-off is given here.

molecular target: T1, CDC7/DBF4 (Cell division cycle 7-related protein kinase/Activator of S phase kinase) (Homo sapiens, UniProt O00311); experiment: Inhibition of recombinant human full length Cdc7 (1 to 574 residues)/human N-terminal GST-tagged ASK (1 to 674 residues) expressed in baculovirus expression system using N-terminal His-tagged MCM2 as substrate pretreated for 10 mins followed by ATP addition by TR-FRET assay; details: not given

In order of rising pIC50:
1. Cc1nc2cc(-c3ccncc3)sc2c(=O)[nH]1  6.54
2. Cc1n[nH]cc1-c1cc2nc(CCN3CCCC3)[nH]c(=O)c2s1  6.85
3. Cc1n[nH]cc1-c1cc2nc(-c3ccccc3)[nH]c(=O)c2s1  7.82
4. O=c1[nH]c(CN2CCCC2)nc2cc(-c3ccncc3)sc12  7.92
5. Cc1n[nH]cc1-c1cc2nc(Cn3cccc3)[nH]c(=O)c2s1  8.33
6. O=c1[nH]c(CN2CCCC2)nc2cc(-c3cn[nH]c3)sc12  8.35
7. Cc1n[nH]cc1-c1cc2nc(CN3CC[C@@H](C)C3)[nH]c(=O)c2s1  8.57
8. Cc1n[nH]cc1-c1cc2nc(C3CCCCC3)[nH]c(=O)c2s1  8.57
9. Cc1n[nH]cc1-c1cc2nc(CN3CC[C@H](C)C3)[nH]c(=O)c2s1  8.80
10. CNCc1nc2cc(-c3c[nH]nc3C)sc2c(=O)[nH]1  8.85
11. Cc1n[nH]cc1-c1cc2nc(CN3CCC[C@@H]3C)[nH]c(=O)c2s1  8.92
12. Cc1n[nH]cc1-c1cc2nc(CN3CCCC3)[nH]c(=O)c2s1  9.15

molecular target: Cyclin-dependent kinase 2/cyclin E1 (Homo sapiens, UniProt P24941); experiment: Inhibition of full length human […]/human N-terminal GST-tagged CyclinE1 (1 to 410 residues) expressed in baculovirus expression system using histone H1 as substrate measured after 90 mins by Kinase-Glo luminescence assay; details: not given

`Cc1n[nH]cc1-c1cc2nc(CCN3CCCC3)[nH]c(=O)c2s1` and `Cc1n[nH]cc1-c1cc2nc(CN3CCCC3)[nH]c(=O)c2s1` cannot be ordered by pIC50: < 5.00 for the first, < 5.00 for the second.

First: CNCc1nc2cc(-c3c[nH]nc3C)sc2c(=O)[nH]1
Second: Cc1n[nH]cc1-c1cc2nc(CN3CC[C@H](C)C3)[nH]c(=O)c2s1
The pIC50 of the first is higher: 5.28 for the first, < 5.00 for the second.

`O=c1[nH]c(CN2CCCC2)nc2cc(-c3cn[nH]c3)sc12` and `O=c1[nH]c(CN2CCCC2)nc2cc(-c3ccncc3)sc12` cannot be ordered by pIC50: < 5.00 for the first, < 5.00 for the second.

`Cc1n[nH]cc1-c1cc2nc(CN3CCC[C@@H]3C)[nH]c(=O)c2s1` and `Cc1n[nH]cc1-c1cc2nc(CN3CC[C@@H](C)C3)[nH]c(=O)c2s1` cannot be ordered by pIC50: < 5.00 for the first, < 5.00 for the second.

Going from `Cc1n[nH]cc1-c1cc2nc(Cn3cccc3)[nH]c(=O)c2s1` to `Cc1n[nH]cc1-c1cc2nc(-c3ccccc3)[nH]c(=O)c2s1`, the pIC50 rises from 6.09 to 6.39 (0.30 log units). The second is the more potent here.

In the case of `Cc1n[nH]cc1-c1cc2nc(C3CCCCC3)[nH]c(=O)c2s1`, the pIC50 was 5.66.

molecular target: Rho-associated protein kinase 1 (Homo sapiens, UniProt Q13464); experiment: Inhibition of recombinant human N-terminal GST-tagged ROCK1 catalytic domain (1 to 477 residues) expressed in baculovirus expression system using Biotin-STK2 as substrate pretreated for 5 mins followed by ATP addition after 2 hrs by TR-FRET assay; details: not given

In order of falling pIC50:
1. Cc1n[nH]cc1-c1cc2nc(CN3CCCC3)[nH]c(=O)c2s1  6.85
2. Cc1n[nH]cc1-c1cc2nc(CN3CCC[C@@H]3C)[nH]c(=O)c2s1  6.80
3. O=c1[nH]c(CN2CCCC2)nc2cc(-c3ccncc3)sc12  6.74
4. CNCc1nc2cc(-c3c[nH]nc3C)sc2c(=O)[nH]1  6.44
5. Cc1n[nH]cc1-c1cc2nc(Cn3cccc3)[nH]c(=O)c2s1  6.43
6. Cc1n[nH]cc1-c1cc2nc(CN3CC[C@H](C)C3)[nH]c(=O)c2s1  6.38
7. Cc1n[nH]cc1-c1cc2nc(CN3CC[C@@H](C)C3)[nH]c(=O)c2s1  6.27
8. O=c1[nH]c(CN2CCCC2)nc2cc(-c3cn[nH]c3)sc12  6.09
9. Cc1n[nH]cc1-c1cc2nc(C3CCCCC3)[nH]c(=O)c2s1  6.03
10. Cc1n[nH]cc1-c1cc2nc(CCN3CCCC3)[nH]c(=O)c2s1  5.80
11. Cc1n[nH]cc1-c1cc2nc(-c3ccccc3)[nH]c(=O)c2s1  5.80

species: Homo sapiens; experiment: Selectivity ratio of IC50 for full length human […]/human N-terminal GST-tagged CyclinE1 (1 to 410 residues) expressed in baculovirus expression system to IC50 for recombinant human full length Cdc7 (1 to 574 residues)/human N-terminal GST-tagged ASK (1 to 674 residues) expressed in baculovirus expression system; details: not given

`Cc1n[nH]cc1-c1cc2nc(CCN3CCCC3)[nH]c(=O)c2s1` and `Cc1n[nH]cc1-c1cc2nc(C(C)N3CCCC3)[nH]c(=O)c2s1` (stereo not given) cannot be ordered by Ratio IC50: > 70 for the first, 3700 for the second.

Compared with `CNCc1nc2cc(-c3c[nH]nc3C)sc2c(=O)[nH]1`, `Cc1n[nH]cc1-c1cc2nc(CN3CC[C@H](C)C3)[nH]c(=O)c2s1` is higher in Ratio IC50: 3800 for the first, > 6300 for the second.

`Cc1n[nH]cc1-c1cc2nc(CN3CCC[C@@H]3C)[nH]c(=O)c2s1` and `Cc1n[nH]cc1-c1cc2nc(CN3CC[C@@H](C)C3)[nH]c(=O)c2s1` cannot be ordered by Ratio IC50: > 8300 for the first, > 3700 for the second.

First: Cc1n[nH]cc1-c1cc2nc(Cn3cccc3)[nH]c(=O)c2s1
Second: Cc1n[nH]cc1-c1cc2nc(-c3ccccc3)[nH]c(=O)c2s1
The Ratio IC50 of the first is higher: 170 for the first, 27 for the second.

With `Cc1n[nH]cc1-c1cc2nc(C3CCCCC3)[nH]c(=O)c2s1` the Ratio IC50 was 810.

species: Homo sapiens; experiment: Selectivity ratio of IC50 for recombinant human N-terminal GST-tagged ROCK1 catalytic domain (1 to 477 residues) expressed in baculovirus expression system to IC50 for recombinant human full length Cdc7 (1 to 574 residues)/human N-terminal GST-tagged ASK (1 to 674 residues) expressed in baculovirus expression system; details: not given

In order of rising Ratio IC50:
1. Cc1n[nH]cc1-c1cc2nc(CCN3CCCC3)[nH]c(=O)c2s1  11
2. Cc1n[nH]cc1-c1cc2nc(C(C)N3CCCC3)[nH]c(=O)c2s1 (stereo not given)  15
3. Cc1n[nH]cc1-c1cc2nc(Cn3cccc3)[nH]c(=O)c2s1  79
4. Cc1n[nH]cc1-c1cc2nc(-c3ccccc3)[nH]c(=O)c2s1  110
5. Cc1n[nH]cc1-c1cc2nc(CN3CCC[C@@H]3C)[nH]c(=O)c2s1  130
6. Cc1n[nH]cc1-c1cc2nc(CN3CC[C@@H](C)C3)[nH]c(=O)c2s1  200
7. CNCc1nc2cc(-c3c[nH]nc3C)sc2c(=O)[nH]1  260
8. Cc1n[nH]cc1-c1cc2nc(CN3CC[C@H](C)C3)[nH]c(=O)c2s1  260
9. Cc1n[nH]cc1-c1cc2nc(C3CCCCC3)[nH]c(=O)c2s1  350

molecular target: Cell division cycle 7-related protein kinase (Homo sapiens, UniProt O00311); experiment: Inhibition of Cdc7 in human HeLa cells assessed as reduction in MCM2 phosphorylation at ser40 residues after 7 hrs by Western blot analysis; format: cell-based; details: not given

First: O=c1[nH]c(CN2CCCC2)nc2cc(-c3cn[nH]c3)sc12
Second: Cc1n[nH]cc1-c1cc2nc(CN3CCCC3)[nH]c(=O)c2s1
The pIC50 of the first is lower: < 6.00 for the first, 6.60 for the second. The second is the more potent here.

`O=c1[nH]c(CN2CCCC2)nc2cc(-c3ccncc3)sc12` was tested, and the pIC50 was < 6.00.

system: COLO 205; experiment: Cytotoxicity against human COLO205 cells after 3 days by CellTiter-Glo luminescent cell viability assay; format: functional, cell-based; details: COLO 205, 72 h

In order of rising pEC50:
1. O=c1[nH]c(CN2CCCC2)nc2cc(-c3ccncc3)sc12  5.02
2. O=c1[nH]c(CN2CCCC2)nc2cc(-c3cn[nH]c3)sc12  5.12
3. Cc1n[nH]cc1-c1cc2nc(CN3CCCC3)[nH]c(=O)c2s1  5.96

molecular target: T1, CDC7/DBF4 (Cell division cycle 7-related protein kinase/Activator of S phase kinase); experiment: Inhibition of recombinant human full length Cdc7 (1 to 574 residues)/human N-terminal GST-tagged ASK (1 to 674 residues) expressed in baculovirus expression system using N-terminal His-tagged MCM2 as substrate measured immediately in presence of 50 uM ATP TR-FRET assay; details: not given

In order of falling pIC50:
1. O=c1[nH]c(CN2CCCC2)nc2cc(-c3cn[nH]c3)sc12  6.72
2. Cc1n[nH]cc1-c1cc2nc(CN3CCCC3)[nH]c(=O)c2s1  6.72
3. O=c1[nH]c(CN2CCCC2)nc2cc(-c3ccncc3)sc12  6.46

molecular target: T1, CDC7/DBF4 (Cell division cycle 7-related protein kinase/Activator of S phase kinase); experiment: Inhibition of recombinant human full length Cdc7 (1 to 574 residues)/human N-terminal GST-tagged ASK (1 to 674 residues) expressed in baculovirus expression system using N-terminal His-tagged MCM2 as substrate pretreated for 60 mins followed by 50 uM ATP addition by TR-FRET assay; details: not given

In order of falling pIC50:
1. Cc1n[nH]cc1-c1cc2nc(CN3CCCC3)[nH]c(=O)c2s1  8.77
2. O=c1[nH]c(CN2CCCC2)nc2cc(-c3cn[nH]c3)sc12  7.11
3. O=c1[nH]c(CN2CCCC2)nc2cc(-c3ccncc3)sc12  6.82

molecular target: CDC7/DBF4 (Cell division cycle 7-related protein kinase/Activator of S phase kinase) (Homo sapiens) (UniProt Q9UBU7+O00311); experiment: Time dependent inhibition of recombinant human full length Cdc7 (1 to 574 residues)/human N-terminal GST-tagged ASK (1 to 674 residues) expressed in baculovirus expression system using N-terminal His-tagged MCM2 as substrate in presence of 50 uM by TR-FRET assay; details: not given

`O=c1[nH]c(CN2CCCC2)nc2cc(-c3cn[nH]c3)sc12` was tested, and the TDI was “Active”.
For `Cc1n[nH]cc1-c1cc2nc(CN3CCCC3)[nH]c(=O)c2s1`, the TDI was “Active”.
`O=c1[nH]c(CN2CCCC2)nc2cc(-c3ccncc3)sc12` was tested, and the TDI was “Active”.

molecular target: T1, CDC7/DBF4 (Cell division cycle 7-related protein kinase/Activator of S phase kinase); experiment: Binding affinity to recombinant human full length Cdc7 (1 to 574 residues)/human N-terminal GST-tagged ASK (1 to 674 residues) expressed in baculovirus expression system by proteros reporter displacement assay; details: not given
How it was run: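 Cdc7/Dbf4(ASK) binding measured by reporter displacement. Outputs were equilibrium dissociation constant K_D, dissociation rate constant k_off (sec^-1) and residence time (min).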

In order of falling pKd:
1. Cc1n[nH]cc1-c1cc2nc(CN3CCCC3)[nH]c(=O)c2s1  9.27
2. O=c1[nH]c(CN2CCCC2)nc2cc(-c3cn[nH]c3)sc12  8.90
3. O=c1[nH]c(CN2CCCC2)nc2cc(-c3ccncc3)sc12  8.55
